SENP7 block = SENP7 protease inhibition; recombinant SENP7, Z-RLRGG-aminoluciferin luminescence, 40 min; Q9BQF6; inhibition, % at 5 µM; 330,000 tested, 1.5% active;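 active = inhibition above about 50% at the single test dose, limit read from the data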;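 also: plate controls were DMSO with enzyme for no effect and no enzyme buffer wells for full effect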
SENP8 block-1 = inhibitors of human SENP8 protease; Q96LD8; purified SENP8, Z-RLRGG-aminoluciferin cleavage, luminescence; inhibition, % at 10 µM; 330,000 tested, 1.2% active; in the data active = inhibition above about 50%
Target sequence (Q96LD8 whole entry, looked up): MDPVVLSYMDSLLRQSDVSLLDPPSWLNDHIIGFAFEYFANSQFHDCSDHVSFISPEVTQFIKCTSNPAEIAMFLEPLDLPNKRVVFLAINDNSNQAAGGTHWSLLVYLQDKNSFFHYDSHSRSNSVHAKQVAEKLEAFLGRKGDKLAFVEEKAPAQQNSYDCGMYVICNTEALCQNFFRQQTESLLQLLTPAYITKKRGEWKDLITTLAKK
SENP6 inh = blocks the human protease SENP6; Recombinant SENP6 catalytic domain, aminoluciferin luminescence; AID 2599; inhibition, % at 10 µM; 330,000 tested, 1.8% active; Q9GZR1;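 active = inhibition above about 50% at the single tested dose, limit read from the data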;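 also: plate controls were DMSO wells with enzyme for no effect and DMSO wells lacking enzyme for full effect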
SENP8 block-2 = blocks human SENP8 cleavage of Nedd8 substrate; recombinant SENP8, Nedd8 substrate fluorescence; inhibition, % at 20 µM; 360,000 tested, 0.64% active; AID 602440; in the data active = inhibition mostly above about 40%, no sharp cut-off; inactive = mostly below about 27%
UBC13 polyUb = inhibitors of human UBC13 polyubiquitin chain formation; inhibition, % at 20 µM; AID 485273; TR-FRET; 330,000 tested, 0.47% active; P61088; in the data active = inhibition above about 45%, passing the limit was not always enough
Target sequence (P61088 whole entry, looked up): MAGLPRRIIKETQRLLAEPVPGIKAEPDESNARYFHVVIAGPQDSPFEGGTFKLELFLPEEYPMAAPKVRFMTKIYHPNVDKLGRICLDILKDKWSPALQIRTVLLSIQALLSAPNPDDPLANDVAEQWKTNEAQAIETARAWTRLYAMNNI
Apaf1 inhib = human Apaf-1 inhibition. O14727. reconstituted apoptosome caspase-3 activity, DEVD-Rh110 fluorescence. inhibition, % at 20 µM. 330,000 tested, 0.71% active; active = inhibition of at least 40% at 20 µM;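 also: plate controls were DMSO wells for no effect and DEVD-CHO caspase inhibitor wells for full effect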
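Material: reconstituted apoptosome with Apaf-1, cytochrome c, caspase-9, procaspase-3, dATP. Technique: Rh110 fluorescence intensity. Buffer or medium: pH 7.5 Hepes buffer with CHAPS, BSA, DTT. Times: 30 min plus 50 min, RT.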
SENP8 conf = human SENP8 inhibition, confirmed; inhibition, % at 12.5 µM; Recombinant SENP8, Z-RLRGG-aminoluciferin luminescence, 60 min; 6,200 tested, 40% active; shares compounds with SENP7 block;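 active = mean inhibition across replicates above about 50%, limit read from the data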
SENP6 confirm = confirmation of human SENP6 protease inhibitors; shares compounds with SENP7 block; recombinant SENP6, Z-RLRGG-aminoluciferin luminescence; inhibition, % at 12.5 µM; 6,200 tested, 58% active; AID 488915
SENP7 conf = human SENP7 inhibition, confirmed | 6,200 tested, 69% active | AID 488917 | recombinant SENP7, Z-RLRGG-aminoluciferin luminescence, 40 min | inhibition, % at 12.5 µM | shares compounds with SENP7 block
Casp3 SENP sel = selectivity test for SENP inhibitors: human caspase-3 inhibition | shares compounds with SENP7 block | purified caspase-3, Z-DEVD-aminoluciferin luminescence, 60 min | inhibition, % at 12.5 µM | 6,200 tested, 60% active | AID 488918;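 active = mean inhibition above about 50%, limit read from the data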;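 also: plate controls were enzyme with DMSO for no effect and wells without caspase-3 for full effect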
Target sequence (P42574 28-227 limits assumed): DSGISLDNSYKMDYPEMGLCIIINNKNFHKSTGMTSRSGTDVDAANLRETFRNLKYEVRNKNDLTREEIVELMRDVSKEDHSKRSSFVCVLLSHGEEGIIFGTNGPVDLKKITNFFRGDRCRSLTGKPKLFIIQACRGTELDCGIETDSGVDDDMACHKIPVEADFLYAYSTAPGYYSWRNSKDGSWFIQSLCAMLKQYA
Luc interf = interferes with luciferase luminescence in SENP counter-screen; 6,200 tested, 39% active; inhibition, % at 12.5 µM; shares compounds with SENP7 block; Pre-incubated SENP8/Z-RLRGG-aminoluciferin, luciferase luminescence interference;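 active = mean inhibition above about 50% when retested at one dose, limit read from the data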;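 also: plate controls were DMSO wells with completed reaction for no effect and substrate without enzyme for full effect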
Starred values were filed as active, the others as inactive; i = inactive; / = no result given. Sampled rows, rich in hits. Any-hit rate of the full collection: about 3%.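 The calls were made as follows, unless noted: active = mean inhibition above about 50% in the one-dose retest (limit read from the data); inactive = the rest.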

SMILES	SENP7 block	SENP8 block-1	SENP6 inh	SENP8 block-2	UBC13 polyUb	Apaf1 inhib	SENP8 conf	SENP6 confirm	SENP7 conf	Casp3 SENP sel	Luc interf
Nc1c(C(=O)Nc2ccccc2)nnn1-c1ccc2c(c1)OCCO2	82.3*	76.3*	84.6*	20.2	4.0	9.6	85.2*	84.3*	97.1*	81.6*	69.5*
Oc1ccc(/C=N/NC(=S)N/N=C/c2ccc(O)cc2)cc1	25.7	36.8	61.9*	-76.8	8.4	-30.0	54.5*	51.7*	75.6*	84.9*	59.1*
CCc1cc2cc(C(=O)N3CCN(c4ccccc4)CC3)sc2s1	4.1	-1.7	-24.8	22.3	10.0	11.4	/	/	/	/	/
CCc1ccc2oc(-c3ccc(NC(C)=O)cc3)nc2c1	78.1*	72.4*	75.1*	-446.0	13.9	0.7	43.7	78.8*	95.9*	32.7	17.7
COc1cccc(-c2nnc(-c3ccco3)o2)c1	55.4*	49.0	66.7*	-110.9	-8.3	7.5	57.8*	56.1*	87.0*	80.2*	65.0*
Cc1ccc(OCc2nc(-c3ccccc3)no2)cc1	31.9	11.6	56.3*	10.1	4.7	-6.8	16.5	24.2	64.7*	25.9	7.3
CCN(CC)c1ccc(NC(=O)Nc2ccccc2)cc1	64.8*	63.7*	83.4*	11.7	6.2	6.5	36.1	71.0*	88.1*	76.5*	52.1*
CCNC(=O)c1cc2c(c(-c3cccc(-c4cccnc4)c3)n1)[C@H](CCO)N(S(C)(=O)=O)C2	/	/	/	10.1	/	/	/	/	/	/	/
O=C(Nc1ccccc1)O/N=C/c1ccccc1Cl	55.8*	26.4	39.2	14.3	5.0	-5.2	60.1*	52.9*	76.6*	35.2	53.2*
CCC(=O)NC(Nc1ccccn1)(C(=O)OC)C(F)(F)F (centres undefined)	0.6	-3.2	-3.0	7.3	-12.9	-4.5	/	/	/	/	/
O=c1oc2ccccc2cc1-c1nc(-c2ccccc2)no1	81.5*	56.9*	38.0	i	20.5	6.1	11.1	27.5	29.4	25.4	-3.1
O=C(Cn1cnc2ccccc2c1=O)Nc1ccccc1N1CCOCC1	-3.6	-6.6	-10.9	-4.0	12.0	-8.2	/	/	/	/	/
CCCCc1ccc(NC(=O)Nc2cccnc2)cc1	57.6*	50.8*	73.8*	12.3	6.0	31.9	63.1*	67.3*	84.5*	38.9	41.0
O=C(/C=C/c1ccccc1)c1ccc2c(c1)OCCCCO2	68.0*	40.0	88.5*	22.9	7.0	18.6	72.0*	59.0*	23.2	15.1	75.8*
CCc1ccc(S(=O)(=O)c2n[nH]n3c2nc(=O)c2ccccc23)cc1	-3.5	-1.6	9.1	-216.7	0.7	-20.8	/	/	/	/	/
O=C(CCCC(=O)c1ccc(O)cc1)c1ccc(O)cc1	73.8*	88.6*	93.0*	15.7	1.7	1.6	91.5*	91.5*	100.7*	92.4*	91.5*
CCCCOc1ccc(S(=O)(=O)NC(=O)C2(C)CCN2C(=O)c2c(C)noc2C)cc1 (centres undefined)	/	/	/	14.0	/	/	/	/	/	/	/
CC(=O)/C=C(\C)Nc1ccc(-c2cnc(-c3ccccc3)o2)cc1	72.0*	78.2*	76.3*	-492.5	7.8	25.2	29.0	28.4	47.5	22.5	45.2
Cc1cc(O)c(/C=N/Nc2ccccc2Cl)c(=O)o1	40.5	73.7*	84.3*	-105.8	-0.6	5.7	72.2*	67.6*	86.6*	88.4*	63.3*
CSc1nnc2c3cc(F)ccc3n(Cc3ccccc3)c2n1	-0.3	0.3	0.1	-6.7	11.2	-1.8	/	/	/	/	/
CCCCCCOC(=O)c1ccc(OC(=O)c2cccnc2)cc1	-1.5	44.4	53.4*	6.5	12.0	6.9	-0.4	9.6	47.1	13.9	-2.5
CN(c1ccccc1)S(=O)(=O)c1ccc(C(=O)NCc2ccccc2CN2CCCC2)cc1	-15.8	-8.6	-10.6	9.1	7.7	18.7	/	/	/	/	/
S=c1[nH]c2ncccc2o1	5.7	5.4	-1.0	4.8	4.7	-6.7	/	/	/	/	/
Cc1ccccc1NC(=O)Cc1nc(COC(=O)CSc2ccccc2)cs1	15.4	-9.0	-20.2	-0.1	-5.3	19.3	/	/	/	/	/
COc1ccc(Cc2c(O)nc(SCC(=O)c3ccc(OC)cc3)[nH]c2=O)cc1	1.4	-4.3	5.8	3.8	3.7	4.7	/	/	/	/	/
SMILES	SENP7 block	SENP8 block-1	SENP6 inh	SENP8 block-2	UBC13 polyUb	Apaf1 inhib	SENP8 conf	SENP6 confirm	SENP7 conf	Casp3 SENP sel	Luc interf
O=C(Cn1c(NCCO)nc2ccccc21)N1CCN(Cc2ccccc2)CC1	-11.3	1.7	-17.7	4.9	12.0	-20.5	/	/	/	/	/
O=C(Nc1ccc2c(c1)OCCO2)c1ccccn1	89.0*	82.1*	88.5*	2.4	-0.4	9.2	89.4*	89.2*	100.0*	96.8*	92.1*
c1ccc2nc(-c3ccc(N4CCOCC4)cc3)ccc2c1	97.4*	81.3*	93.4*	-280.8	25.7	0.5	66.0*	80.0*	93.3*	76.2*	38.8
COc1ccc(/C=C2\SC(=S)N(CCC(=O)Nc3ccc(C(=O)O)cc3)C2=O)cc1	-5.1	31.0	13.4	17.9	-38.0	-5.2	/	/	/	/	/
O=C(O)COn1c(-c2ccc(Cl)cc2)nc2ccc(Cl)cc21	-7.7	-7.3	0.5	-7.1	-3.9	5.9	/	/	/	/	/
O=C(O/N=C1/CCSc2ccccc21)c1ccc(F)cc1	86.9*	49.8	42.1	3.1	18.4	-11.1	73.2*	91.6*	88.9*	78.6*	39.4
O=C(Nc1ccc2oc(-c3cccc4ccccc34)nc2c1)c1ncn[nH]1	-1.3	-11.5	-16.1	i	7.8	12.2	/	/	/	/	/
COc1cccc(-c2nnc(N)o2)c1	-7.1	-4.2	-33.8	6.4	0.6	-6.8	/	/	/	/	/
CC(C)CCN(CC(=O)NC(C)(C)C)C(=O)C(=O)Nc1ccc2c(c1)OCCO2	0.2	0.0	-12.6	8.6	-10.3	-7.8	/	/	/	/	/
O=[N+]([O-])c1nn(-c2ccc3c(c2)OCCO3)n(O)c1=NCc1ccccc1Cl	63.7*	8.5	27.4	17.2	-17.7	-10.5	10.3	31.7	64.6*	12.9	7.0
COc1ccc(/C=N/OCC(=O)Nc2nc3ccccc3s2)cc1	54.1*	53.4*	78.4*	-0.5	10.6	13.7	-6.9	-6.0	-2.4	4.3	6.1
